Laboratory results from ChEMBL document CHEMBL3797175, “Discovery of 6-(difluoro(6-(4-fluorophenyl)-[1,2,4]triazolo[4,3-b][1,2,4]triazin-3-yl)methyl)quinoline as a highly potent and selective c-Met inhibitor” (Eur J Med Chem, 2016).
The source made the active and inactive calls. The calls are words filed in the database; no cut-off is given here.

Tests used:
[1] = Clearance in Sprague-Dawley rat at 2 mg/kg, iv administered as single dose; type: ADME, organism-based; details: in vivo
In short: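 Male Sprague Dawley rats (n=3), single dose. iv 2 mg/kg in 1% DMA/9% Cremophor/90% saline. po 10 mg/kg in 0.5% CMC-Na. Where iv was 10 mg/kg: 10% DMSO/10% Tween 80/80% (40% PEG40); po in that case in 10% DMSO/5% Tween 80/85% saline.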

[2] = Oral bioavailability in Sprague-Dawley rat at 10 mg/kg administered as single dose; type: ADME, organism-based; details: in vivo
In short: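 Male Sprague-Dawley rats (n=3), single dose. IV 2 mg/kg in 1% DMA/9% Cremophor/90% saline; PO 10 mg/kg in 0.5% CMC-Na. For one compound, IV 10 mg/kg in DMSO/Tween 80/PEG40 and PO 10 mg/kg in 10% DMSO/5% Tween 80/85% saline.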

[3] = Antitumor activity against human EBC1 cells xenografted in athymic nude mouse assessed as tumor growth inhibition at 25 mg/kg, po bid for 21 days measured twice a week during compound dosing relative to control; type: functional; details: EBC-1, po, 504 h, read-out: TGI
In short: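 Nude mice bearing s.c. tumours. Cells were first grown s.c. to 700–800 mm³, then 1.5 mm³ fragments were transplanted s.c. into the right flank. Mice were randomised at 100–200 mm³ (n=6 treated, n=12 vehicle) and dosed orally twice daily for 21 days. Caliper measurement twice weekly; TV = length×width²/2. TGI taken on the final day versus vehicle; Student's t test.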

[4] = target: Platelet-derived growth factor receptor alpha (Homo sapiens) (UniProt P16234); assay: Inhibition of recombinant PDGFRalpha (unknown origin) using poly (Glu, Tyr) 4:1 as substrate at 1000 nM incubated for 60 mins by ELISA relative to control
In short: (§1)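 Recombinant tyrosine kinases assayed on wells precoated with poly(Glu,Tyr)4:1 (20 µg/mL). ATP 10 µmol/L in HEPES pH 7.4 buffer with MgCl2, MnCl2, Na3VO4 and DTT; compound in 1% DMSO, 1% DMSO as control. Reaction 60 min at 37 °C. Phosphotyrosine detected with PY99 and HRP anti-mouse, o-phenylenediamine, A490. Inhibition % relative to control; two experiments.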

[5] = target: Receptor-type tyrosine-protein kinase FLT3 (Homo sapiens) (UniProt P36888); assay: Inhibition of recombinant FLT3 (unknown origin) using poly (Glu, Tyr) 4:1 as substrate at 1000 nM incubated for 60 mins by ELISA relative to control; in short: as §1
[6] = target: T1, Hepatocyte growth factor receptor (Homo sapiens, UniProt P08581); assay: Inhibition of c-Met in human EBC1 cells assessed as reduction in ERK phosphorylation at Threonine 202 at 10 nM after 1 hr by Western blot analysis; type: cell-based
In short: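 EBC-1 or MKN45 cells treated with compound 1 h at 37 °C without HGF, then lysed in 1× SDS sample buffer. Lysates run on 10% SDS-PAGE and transferred to nitrocellulose. Probed with antibodies to c-Met, phospho-c-Met, phospho-ERK1/2, phospho-AKT, AKT and GAPDH, then HRP secondary. ECL detection.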

[7] = Antiproliferative activity against human U87MG cells after 72 hrs by SRB or MTT assay; type: functional, cell-based, U-87MG ATCC; details: U-87 MG
In short: (§2)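 Cells seeded, exposed next day to a range of concentrations for 72 h. Growth read by sulforhodamine B or MTT. IC50 from four-parameter concentration-response fit. Each concentration tested at least in triplicate, with at least 2 experiments.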

[8] = Antiproliferative activity against human SGC7901 cells after 72 hrs by SRB or MTT assay; type: functional, cell-based; details: SGC-7901, 72 h; in short: as §2
[9] = Antiproliferative activity against human SPCA4 cells after 72 hrs by SRB or MTT assay; type: functional, cell-based; details: SPC-A4, 72 h; in short: as §2
AGS = assay: Antiproliferative activity against human AGS cells after 72 hrs by SRB or MTT assay; type: functional, cell-based; in short: as §2
SNU1 = assay: Antiproliferative activity against human SNU1 cells after 72 hrs by SRB or MTT assay; type: functional, cell-based; details: SNU1, 72 h; in short: as §2
MDA-MB-231 = assay: Antiproliferative activity against human MDA-MB-231 cells after 72 hrs by SRB or MTT assay; type: functional, cell-based; details: MDA-MB-231, 72 h; in short: as §2
[10] = target: T1, Hepatocyte growth factor receptor; assay: Inhibition of c-Met in human NCI-H441 cells assessed as inhibition of HGF-induced cell invasion after 24 hrs by crystal violet staining based microscopic analysis
In short: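 NCI-H441 cells, 1.5×10^5 in serum-free medium, placed in upper Transwell chamber (8 µm pores; Matrigel-coated for invasion). Lower chamber serum-free medium ± HGF 100 ng/mL, with compound. After 24 h at 37 °C, non-migrated cells removed. Traversed cells stained with 0.1% crystal violet 15 min and imaged in 5 fields per filter. Three independent experiments.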

[11] = Selectivity ratio of IC50 for human PANC1 cells to IC50 for human MKN45 cells; type: ADME, cell-based; details: panc-1
In short: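 Each cell line was seeded in 96-well plates, then exposed the next day to a range of compound concentrations for 72 h. Growth was read by SRB or MTT assay, and IC50 was fitted by a four-parameter concentration-response curve. Each concentration was run at least in triplicate, in at least 2 experiments. BaF3/TPR-Met are murine pre-B BaF3 cells transfected with TPR-MET cDNA and selected in puromycin.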

[12] = Selectivity ratio of IC50 for human 786-0 cells to IC50 for mouse BAF3 cells expressing TPR-MET; type: ADME, cell-based
In short: (§3)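 Both IC50s in each ratio come from one proliferation assay. Cells were seeded and exposed the next day to a range of concentrations for 72 h, then read by SRB or MTT. IC50s were fitted by four-parameter concentration–response, with each concentration at least in triplicate and at least 2 experiments. BaF3/TPR-Met is murine pre-B BaF3 transfected with TPR-MET and puromycin-selected.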

[13] = Selectivity ratio of IC50 for human HCT116 cells to IC50 for mouse BAF3 cells expressing TPR-MET; type: ADME, cell-based; in short: as §3
[14] = Selectivity ratio of IC50 for human NCI-H1299 cells to IC50 for human EBC1 cells; type: ADME, cell-based; in short: as §3
[15] = Selectivity ratio of IC50 for human NCI-H292 cells to IC50 for human EBC1 cells; type: ADME, cell-based; in short: as §3
[16] = Selectivity ratio of IC50 for human NCI-H292 cells to IC50 for human MKN45 cells; type: ADME, cell-based; in short: as §3
[17] = Selectivity ratio of IC50 for human NCI-H226 cells to IC50 for human EBC1 cells; type: ADME, cell-based; in short: as §3
[18] = Selectivity ratio of IC50 for human MDA-MB-231 cells to IC50 for mouse BAF3 cells expressing TPR-MET; type: ADME, cell-based; in short: as §3
[19] = Selectivity ratio of IC50 for human MGC803 cells to IC50 for human MKN45 cells; type: ADME, cell-based; details: mgc-803; in short: as §3
[20] = Selectivity ratio of IC50 for human SPCA1 cells to IC50 for mouse BAF3 cells expressing TPR-MET; type: ADME, cell-based; details: SPCA1 cells versus BAF3 cells expressing TPR-MET

T1 sequence (P08581 whole entry): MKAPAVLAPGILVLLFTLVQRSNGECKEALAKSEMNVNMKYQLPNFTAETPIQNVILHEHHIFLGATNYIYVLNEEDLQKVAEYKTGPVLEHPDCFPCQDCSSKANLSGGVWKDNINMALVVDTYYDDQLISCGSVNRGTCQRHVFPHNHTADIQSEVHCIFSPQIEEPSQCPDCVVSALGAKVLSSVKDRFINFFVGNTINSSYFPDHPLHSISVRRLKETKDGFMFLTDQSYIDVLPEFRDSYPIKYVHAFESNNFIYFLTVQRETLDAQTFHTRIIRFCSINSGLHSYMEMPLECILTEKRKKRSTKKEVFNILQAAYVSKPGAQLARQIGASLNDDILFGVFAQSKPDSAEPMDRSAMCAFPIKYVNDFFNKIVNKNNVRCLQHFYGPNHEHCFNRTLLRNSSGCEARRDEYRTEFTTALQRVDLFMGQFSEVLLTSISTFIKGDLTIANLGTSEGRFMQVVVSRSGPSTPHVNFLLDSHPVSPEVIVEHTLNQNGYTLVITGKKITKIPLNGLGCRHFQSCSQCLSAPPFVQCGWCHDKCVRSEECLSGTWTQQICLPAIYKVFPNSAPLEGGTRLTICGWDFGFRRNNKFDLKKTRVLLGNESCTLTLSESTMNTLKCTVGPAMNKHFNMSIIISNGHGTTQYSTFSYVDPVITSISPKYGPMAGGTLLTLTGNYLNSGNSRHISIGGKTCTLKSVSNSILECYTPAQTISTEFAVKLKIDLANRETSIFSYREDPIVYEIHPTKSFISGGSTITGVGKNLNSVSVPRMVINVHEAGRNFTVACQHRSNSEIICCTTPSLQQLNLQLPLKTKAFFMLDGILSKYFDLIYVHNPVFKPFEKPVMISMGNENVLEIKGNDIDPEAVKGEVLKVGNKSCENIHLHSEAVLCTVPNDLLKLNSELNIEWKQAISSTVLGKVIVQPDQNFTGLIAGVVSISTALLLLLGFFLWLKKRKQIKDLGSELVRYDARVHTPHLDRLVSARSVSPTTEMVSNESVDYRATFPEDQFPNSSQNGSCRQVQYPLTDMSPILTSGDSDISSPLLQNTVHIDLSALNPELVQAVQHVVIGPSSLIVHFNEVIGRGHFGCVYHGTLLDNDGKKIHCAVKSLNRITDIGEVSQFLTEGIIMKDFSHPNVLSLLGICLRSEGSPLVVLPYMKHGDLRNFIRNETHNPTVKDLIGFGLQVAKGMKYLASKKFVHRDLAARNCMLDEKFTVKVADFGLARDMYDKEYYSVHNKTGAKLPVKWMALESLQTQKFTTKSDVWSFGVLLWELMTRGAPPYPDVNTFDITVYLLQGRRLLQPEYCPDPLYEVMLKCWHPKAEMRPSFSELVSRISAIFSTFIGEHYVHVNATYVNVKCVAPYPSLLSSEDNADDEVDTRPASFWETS
Chain of Receptor-type tyrosine-protein kinase FLT3 (Homo sapiens) (P36888 whole entry): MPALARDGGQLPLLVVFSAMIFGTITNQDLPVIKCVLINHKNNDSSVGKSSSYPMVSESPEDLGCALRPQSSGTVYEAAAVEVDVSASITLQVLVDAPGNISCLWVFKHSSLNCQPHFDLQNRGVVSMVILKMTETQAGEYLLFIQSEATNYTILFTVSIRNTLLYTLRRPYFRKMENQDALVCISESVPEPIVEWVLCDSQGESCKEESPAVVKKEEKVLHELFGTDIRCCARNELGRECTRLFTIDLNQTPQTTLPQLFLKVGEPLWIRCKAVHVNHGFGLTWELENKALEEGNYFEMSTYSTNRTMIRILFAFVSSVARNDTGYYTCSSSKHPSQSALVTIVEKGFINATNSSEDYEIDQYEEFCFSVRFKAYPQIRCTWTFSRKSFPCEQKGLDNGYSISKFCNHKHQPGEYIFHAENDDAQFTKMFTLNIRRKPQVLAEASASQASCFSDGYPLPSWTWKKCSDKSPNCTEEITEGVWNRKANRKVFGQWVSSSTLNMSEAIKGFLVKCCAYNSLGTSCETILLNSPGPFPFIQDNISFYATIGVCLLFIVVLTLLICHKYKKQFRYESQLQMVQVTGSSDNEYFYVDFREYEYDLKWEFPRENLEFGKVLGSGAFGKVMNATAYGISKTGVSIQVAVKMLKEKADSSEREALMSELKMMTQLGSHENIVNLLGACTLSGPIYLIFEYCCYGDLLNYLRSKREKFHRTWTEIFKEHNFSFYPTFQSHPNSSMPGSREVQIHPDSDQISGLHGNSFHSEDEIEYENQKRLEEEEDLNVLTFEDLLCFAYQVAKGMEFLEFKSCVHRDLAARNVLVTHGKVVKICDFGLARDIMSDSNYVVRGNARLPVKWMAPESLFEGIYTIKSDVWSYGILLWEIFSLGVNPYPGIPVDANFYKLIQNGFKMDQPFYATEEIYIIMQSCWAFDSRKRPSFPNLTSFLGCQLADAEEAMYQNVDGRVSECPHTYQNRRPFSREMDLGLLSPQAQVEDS
Chain of Platelet-derived growth factor receptor alpha (Homo sapiens) (P16234 whole entry): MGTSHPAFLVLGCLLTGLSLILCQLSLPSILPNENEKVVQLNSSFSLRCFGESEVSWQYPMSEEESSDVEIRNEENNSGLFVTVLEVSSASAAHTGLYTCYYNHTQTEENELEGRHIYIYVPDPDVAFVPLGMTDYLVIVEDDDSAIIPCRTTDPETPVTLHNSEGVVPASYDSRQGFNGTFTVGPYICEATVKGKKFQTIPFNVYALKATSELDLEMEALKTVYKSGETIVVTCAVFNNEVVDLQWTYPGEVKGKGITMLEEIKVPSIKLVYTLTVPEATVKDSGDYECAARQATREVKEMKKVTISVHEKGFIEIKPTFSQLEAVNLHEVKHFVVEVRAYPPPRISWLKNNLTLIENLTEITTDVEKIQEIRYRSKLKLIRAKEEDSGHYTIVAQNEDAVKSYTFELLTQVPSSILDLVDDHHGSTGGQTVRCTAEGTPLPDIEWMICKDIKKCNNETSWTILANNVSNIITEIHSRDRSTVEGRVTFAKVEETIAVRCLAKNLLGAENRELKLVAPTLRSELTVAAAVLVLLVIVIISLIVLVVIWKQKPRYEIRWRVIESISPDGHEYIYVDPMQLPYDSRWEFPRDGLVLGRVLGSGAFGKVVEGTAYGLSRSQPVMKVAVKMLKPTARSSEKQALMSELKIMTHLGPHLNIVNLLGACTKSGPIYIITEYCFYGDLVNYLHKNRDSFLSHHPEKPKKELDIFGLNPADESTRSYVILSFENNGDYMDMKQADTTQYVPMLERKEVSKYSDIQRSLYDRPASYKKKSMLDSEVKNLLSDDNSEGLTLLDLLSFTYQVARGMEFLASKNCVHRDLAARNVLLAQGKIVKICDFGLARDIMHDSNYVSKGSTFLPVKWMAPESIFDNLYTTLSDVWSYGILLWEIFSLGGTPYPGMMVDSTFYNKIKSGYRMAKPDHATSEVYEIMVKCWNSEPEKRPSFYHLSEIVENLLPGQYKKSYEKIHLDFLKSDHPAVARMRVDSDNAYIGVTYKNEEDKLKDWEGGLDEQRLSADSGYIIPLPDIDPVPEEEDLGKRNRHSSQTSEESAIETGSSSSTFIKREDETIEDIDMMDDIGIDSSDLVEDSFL

Fc1ccc(-c2cnc3nnc(C(F)(F)c4ccc5ncccc5c4)n3n2)cc1
clearance [1]: 47.2 mL/min/kg
bioavailability [2]: 48.3%
inhibition in vivo at 25 mg/kg [3]: 97.1%
inhibition [4]: 31.4%
inhibition [5]: 12.3%
inhibition [6]: Active
IC50 [7]: > 10 µM
IC50 [8]: > 10 µM
IC50 [9]: > 10 µM
IC50 (AGS): > 10 µM
IC50 (SNU1): > 10 µM
IC50 (MDA-MB-231): > 10 µM
inhibition [10]: Dose-dependent effect
Ratio IC50 [11]: 10000
Ratio IC50 [12]: 10000
Ratio IC50 [13]: 10000
Ratio IC50 [14]: 10000
Ratio IC50 [15]: 10000
Ratio IC50 [16]: 10000
Ratio IC50 [17]: > 10000
Ratio IC50 [18]: > 10000
Ratio IC50 [19]: > 10000
selectivity ratio [20]: > 10000
